The source made the active and inactive calls. The rule behind the calls is not given here.
Assays:
[1] = target: Tyrosine-protein kinase Lck (Homo sapiens, UniProt P06239); test: Inhibitory activity against recombinant human p56 Lck tyrosine kinase
Jurkat = test: Inhibition of calcium release in Jurkat cells; format: functional, cell-based; settings: Homo sapiens
Method in brief: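 Jurkat cells were washed, loaded with Fluo-3 (2 μM final), then held in HBSS with Ca/Mg, HEPES, probenecid and 1% FBS at pH 7.4, giving 3 × 10⁵ cells/mL final. Compound was added for 15 min at room temperature. Anti-CD3 (clone X35, 0.25 μg/mL final) was then added and fluorescence followed for 13 min. EC50 is the mean of ≥2 experiments in duplicate ± SD.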

[2] = Inhibition of Extracellular signal-regulated kinase (Erk) - No inhibition at 100 ug/mL
[3] = target: cAMP-dependent protein kinase (PKA) (Homo sapiens) (UniProt P22694+P17612+P22612); test: Inhibition of Protein kinase A (PKA) - No inhibition at 500 uM; format: protein assay
[4] = target: MAP kinase p38 (Homo sapiens) (UniProt O15264+Q15759+Q16539+P53778); test: Inhibition of Mitogen-activated protein kinase p38 - No inhibition at 10 ug/mL; format: protein assay
[5] = target: Proto-oncogene tyrosine-protein kinase Src (Homo sapiens, UniProt P12931); test: Inhibition of c-SRC with 1 uM ATP
Method in brief: (§1)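 Enzyme amount for each kinase chosen to give a linear response over the whole reaction period. Inhibition was read as IC50 or as the highest concentration tested.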

[6] = target: Tyrosine-protein kinase SYK (Homo sapiens, UniProt P43405); test: Inhibition of Syk tyrosine kinase; method in brief: as §1
[7] = target: T1, Tyrosine-protein kinase ZAP-70 (Homo sapiens, UniProt P43403); test: Inhibition of Zeta-chain (TCR) associated protein kinase 70 kDa (ZAP70) with 1 uM ATP
T1 sequence (P43403 whole entry): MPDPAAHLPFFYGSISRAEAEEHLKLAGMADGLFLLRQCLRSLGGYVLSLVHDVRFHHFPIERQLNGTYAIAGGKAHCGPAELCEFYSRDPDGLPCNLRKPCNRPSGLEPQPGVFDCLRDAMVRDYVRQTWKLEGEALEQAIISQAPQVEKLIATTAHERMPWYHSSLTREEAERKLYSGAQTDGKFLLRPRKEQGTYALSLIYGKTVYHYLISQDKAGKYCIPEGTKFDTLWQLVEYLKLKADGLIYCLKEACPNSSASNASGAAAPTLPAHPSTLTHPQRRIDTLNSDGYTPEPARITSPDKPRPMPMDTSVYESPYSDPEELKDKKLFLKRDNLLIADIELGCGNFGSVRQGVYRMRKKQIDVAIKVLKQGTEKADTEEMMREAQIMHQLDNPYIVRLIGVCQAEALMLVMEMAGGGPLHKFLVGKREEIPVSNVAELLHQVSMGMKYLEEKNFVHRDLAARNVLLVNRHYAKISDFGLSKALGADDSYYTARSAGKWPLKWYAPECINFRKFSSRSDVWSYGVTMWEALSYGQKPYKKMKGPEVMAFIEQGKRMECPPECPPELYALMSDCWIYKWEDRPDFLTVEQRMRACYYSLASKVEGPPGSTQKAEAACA
Method in brief: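 Radiometric kinase assay with enzyme amount set to give a linear response over the reaction period. ATP at 1 μM final with γ³³P-ATP at 20 Ci/mmol. Compounds from 5 mg/mL DMSO stock, final 200 to 1 μg/mL for IC50. Reactions started with enzyme, run 60 min at 30 °C, stopped with TCA/pyrophosphate, filter-harvested, and counted by scintillation.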

[8] = target: Epidermal growth factor receptor (Homo sapiens, UniProt P00533); test: Inhibition of Epidermal growth factor receptor
Epidermal growth factor receptor, sequence (P00533 whole entry): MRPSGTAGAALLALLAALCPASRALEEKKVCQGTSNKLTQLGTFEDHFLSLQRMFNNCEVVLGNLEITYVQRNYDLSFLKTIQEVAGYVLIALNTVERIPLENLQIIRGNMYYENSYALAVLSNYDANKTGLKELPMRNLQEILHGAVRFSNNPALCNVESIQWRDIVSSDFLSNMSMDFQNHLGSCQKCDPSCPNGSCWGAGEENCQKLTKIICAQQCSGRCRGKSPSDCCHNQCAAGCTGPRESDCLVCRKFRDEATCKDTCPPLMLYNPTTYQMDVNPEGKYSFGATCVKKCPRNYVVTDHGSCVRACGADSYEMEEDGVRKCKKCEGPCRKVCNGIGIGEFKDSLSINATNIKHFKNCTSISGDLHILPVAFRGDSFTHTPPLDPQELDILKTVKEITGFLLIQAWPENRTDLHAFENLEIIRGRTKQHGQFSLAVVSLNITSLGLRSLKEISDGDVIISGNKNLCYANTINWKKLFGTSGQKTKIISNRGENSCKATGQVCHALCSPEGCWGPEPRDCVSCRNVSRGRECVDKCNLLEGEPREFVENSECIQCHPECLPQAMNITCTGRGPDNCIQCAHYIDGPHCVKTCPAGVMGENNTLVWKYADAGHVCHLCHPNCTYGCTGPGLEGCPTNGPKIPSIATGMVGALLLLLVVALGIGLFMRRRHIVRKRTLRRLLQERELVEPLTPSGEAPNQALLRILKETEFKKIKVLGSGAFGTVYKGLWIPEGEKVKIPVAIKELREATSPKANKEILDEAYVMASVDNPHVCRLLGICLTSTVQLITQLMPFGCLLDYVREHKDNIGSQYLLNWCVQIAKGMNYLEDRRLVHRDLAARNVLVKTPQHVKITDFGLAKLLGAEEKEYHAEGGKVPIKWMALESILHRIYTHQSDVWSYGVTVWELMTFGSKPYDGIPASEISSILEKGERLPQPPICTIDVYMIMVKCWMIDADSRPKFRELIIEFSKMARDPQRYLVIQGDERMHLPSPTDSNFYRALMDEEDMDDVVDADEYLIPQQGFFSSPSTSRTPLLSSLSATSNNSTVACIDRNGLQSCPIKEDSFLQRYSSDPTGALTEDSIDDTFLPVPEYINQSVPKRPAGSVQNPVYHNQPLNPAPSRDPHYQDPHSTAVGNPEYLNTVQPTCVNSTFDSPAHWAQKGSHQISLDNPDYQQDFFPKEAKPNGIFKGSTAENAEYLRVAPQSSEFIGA

Tyrosine-protein kinase Lck, sequence (P06239 whole entry): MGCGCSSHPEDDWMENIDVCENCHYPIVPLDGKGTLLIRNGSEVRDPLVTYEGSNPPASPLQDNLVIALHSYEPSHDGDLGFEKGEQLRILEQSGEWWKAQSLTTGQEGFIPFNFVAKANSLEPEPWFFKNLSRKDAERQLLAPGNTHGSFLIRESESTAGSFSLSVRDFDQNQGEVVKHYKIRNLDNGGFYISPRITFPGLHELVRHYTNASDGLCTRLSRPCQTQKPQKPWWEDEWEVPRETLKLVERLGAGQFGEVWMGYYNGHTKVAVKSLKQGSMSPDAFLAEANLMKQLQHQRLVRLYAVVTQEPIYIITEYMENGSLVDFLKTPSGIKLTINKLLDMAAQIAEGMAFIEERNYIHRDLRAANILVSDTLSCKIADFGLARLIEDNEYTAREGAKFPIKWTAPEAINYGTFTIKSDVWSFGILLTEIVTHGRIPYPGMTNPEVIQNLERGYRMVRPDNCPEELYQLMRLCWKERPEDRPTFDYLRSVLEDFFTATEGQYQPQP
Proto-oncogene tyrosine-protein kinase Src, sequence (P12931 2-536 limits assumed): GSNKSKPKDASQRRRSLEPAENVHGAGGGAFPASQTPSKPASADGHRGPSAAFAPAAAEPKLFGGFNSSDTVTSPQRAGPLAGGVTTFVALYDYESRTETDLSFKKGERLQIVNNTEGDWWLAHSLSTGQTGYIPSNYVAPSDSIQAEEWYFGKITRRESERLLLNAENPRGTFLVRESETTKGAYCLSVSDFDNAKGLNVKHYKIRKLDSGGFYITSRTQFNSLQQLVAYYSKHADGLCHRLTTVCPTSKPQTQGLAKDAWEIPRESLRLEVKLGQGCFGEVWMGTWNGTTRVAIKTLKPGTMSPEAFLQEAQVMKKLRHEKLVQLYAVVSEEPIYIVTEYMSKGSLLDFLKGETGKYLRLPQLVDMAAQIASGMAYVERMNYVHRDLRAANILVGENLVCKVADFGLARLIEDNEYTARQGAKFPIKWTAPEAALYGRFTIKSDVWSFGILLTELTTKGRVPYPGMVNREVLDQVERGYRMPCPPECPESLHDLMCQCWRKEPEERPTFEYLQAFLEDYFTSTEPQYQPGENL

SMILES | IC50 [1] | EC50 (Jurkat) | also measured
CC1(C)C(=O)NC(=O)c2c1ccc1[nH]c(Cc3c(Cl)cccc3Cl)nc21 | 9600 nM | – | –
CC1(C)C(=O)NC(=O)c2c1ccc1nc(Nc3ccc(Cl)cc3Cl)[nH]c21 | > 40000 nM | – | –
Cc1nc(O)c2c(ccc3[nH]c(Nc4c(Cl)cccc4Cl)nc32)c1C | – | 190 nM | NI [2]: inactive; NI [3]: inactive; NI [4]: inactive
CN1C(=O)c2c(ccc3nc(Nc4c(Cl)cccc4Cl)[nH]c23)C(C)(C)C1=O | 9600 nM | – | –
CCc1cccc(CC)c1Nc1nc2ccc3c(c2[nH]1)C(=O)NC(=O)C3(C)C | > 40000 nM | – | –
O=C1NCCc2ccc3[nH]c(Nc4c(Cl)cccc4Cl)nc3c21 | 380 nM | 1800 nM | –
CCC1(CC)C(=O)NC(=O)c2c1ccc1[nH]c(Nc3c(Cl)cccc3Cl)nc21 | 5900 nM | – | –
CC(C)CC1(C)C(=O)NC(=O)c2c1ccc1nc(Nc3c(Cl)cccc3Cl)[nH]c21 (stereo not drawn) | 5100 nM | – | –
CC1(C)CNCc2c1ccc1[nH]c(Nc3c(Cl)cccc3Cl)nc21 | > 40000 nM | – | –
Cc1nc(O)c2c(ccc3[nH]c(Nc4c(Cl)cc(Cl)cc4Cl)nc32)c1C | 18 nM | 420 nM | –
CC1(C)C(=O)NC(=O)c2c1ccc1nc(Nc3ccccc3Cl)[nH]c21 | > 40000 nM | – | –
CC1(C)C(=O)NC(=O)c2c1ccc1nc(Nc3ccc(Cl)cc3)[nH]c21 | > 40000 nM | – | –
CC1(C)C(=O)NC(=O)c2c1ccc1[nH]c(Nc3c(Cl)c(Cl)cc(Cl)c3Cl)nc21 | > 40000 nM | – | –
CC1(C)C(=O)NC(=O)c2c1ccc1[nH]c(Nc3c(F)cccc3F)nc21 | 11000 nM | – | –

The next lines start with results.

IC50 [1] | EC50 (Jurkat) | SMILES | also measured
770 nM | 2900 nM | Cc1cccc(Cl)c1Nc1nc2c3c(ccc2[nH]1)C(C)(C)C(=O)NC3=O | –
26 nM | – | Cc1[nH]c(=O)c2c(ccc3nc(Nc4c(Cl)cccc4Cl)[nH]c32)c1C | IC50 [5]: 12 nM; IC50 [6]: > 100000 nM; IC50 [7]: 80000 nM; IC50 [8]: 100000 nM
1100 nM | 5200 nM | CC1(C)CNC(=O)c2c1ccc1nc(Nc3c(Cl)cccc3Cl)[nH]c21 | –
150 nM | – | Cc1[nH]c(=O)c2c(ccc3[nH]c(Nc4ccccc4Cl)nc32)c1C | –
730 nM | 4300 nM | CC1(C)C(=O)NC(=O)c2c1ccc1[nH]c(Nc3c(Cl)cc(Cl)cc3Cl)nc21 | –
27 nM | 340 nM | Cc1cccc(Cl)c1Nc1nc2c(ccc3c(C)c(C)nc(O)c32)[nH]1 | –
460 nM | 9700 nM | CC1(C)C(=O)NC(=O)c2c1ccc1nc(Nc3c(Cl)cccc3Cl)[nH]c21 | –
2500 nM | – | Cn1c(Nc2c(Cl)cccc2Cl)nc2c3c(ccc21)C(C)(C)C(=O)NC3=O | –
600 nM | 7300 nM | CC1(C)C(=O)NC(=O)c2c1ccc1nc(Nc3c(Br)cc(Br)cc3Br)[nH]c21 | –
460 nM | 4600 nM | Cc1cccc(C)c1Nc1nc2ccc3c(c2[nH]1)C(=O)NC(=O)C3(C)C | –
2500 nM | – | CN(c1nc2c3c(ccc2[nH]1)C(C)(C)C(=O)NC3=O)c1c(Cl)cccc1Cl | –
25 nM | 610 nM | Cc1nc(O)c2c(ccc3[nH]c(Nc4c(Br)cc(Br)cc4Br)nc32)c1C | –
